From ChEMBL document CHEMBL3526046, “The role of aldehyde oxidase and xanthine oxidase in the biotransformation of a novel negative allosteric modulator of metabotropic glutamate receptor subtype 5” (Drug Metab Dispos, 2012) come the findings set out here.

Structures are written as SMILES.

The nature of data set [1]: Drug level in Sprague-Dawley rat hepatic S9 fraction treated with 25 uM VU0409106 by LC-UV-MS analysis. Format: ADME, tissue-based, Liver. The gist of the method: (§1)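 Hepatic S9 (5 mg/ml) in 0.1 M potassium phosphate pH 7.4 with 3 mM MgCl2 and 25 µM substrate, 37°C, 1 h under ambient oxygen; NADPH (2 mM) added in select runs. Reactions started by adding substrate. Protein precipitated with 2 volumes MeCN and the supernatant dried under nitrogen, reconstituted in 85:15 10 mM ammonium formate (pH 4.1)-MeCN, then analysed by LC-MS.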

Data set [2] can be described thus: Drug level in human hepatic S9 fraction treated with 25 uM VU0409106 by LC-UV-MS analysis. Format: ADME, tissue-based, Liver. The gist of the method: as §1
Data set [3] in a line: Drug level in human hepatic S9 fraction treated with 25 uM VU0409106 by LC-MS/MS analysis in presence of 100 uM hydralazine aldehyde oxidase inhibitor. Type of data set: ADME, tissue-based, Liver. In short, it runs like this:
as §1

Data set [4] has as its system Plasma. Briefly: Retention time in Sprague-Dawley rat plasma treated with 56.6 mg/kg, ip VU0409106 single dose. Type of data set: ADME, organism-based. The arrangement: dose 56.6 mg/kg, route intraperitoneal. The conditions noted are these: in vivo. The gist of the method: (§2)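 Male Sprague-Dawley rats given a single intraperitoneal dose of 56.6 mg/kg. Plasma extracted with 2 volumes acetonitrile and centrifuged; metabolites profiled by LC-MS/MS.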

In data set [5] the test system is Plasma. Briefly: Drug level in Sprague-Dawley rat plasma treated with 56.6 mg/kg, ip VU0409106 single dose by LC-MS/MS analysis. Type of data set: ADME, organism-based. The arrangement: dose 56.6 mg/kg, route intraperitoneal. The note with it: in vivo. The gist of the method: as §2
The nature of data set [6]: Drug level in cynomolgus monkey hepatic S9 fraction treated with 25 uM VU0409106 by LC-UV-MS analysis. Type of data set: ADME, tissue-based, Macaca fascicularis, Liver. In short, it runs like this:
as §1

Data set [7] is described as follows: Drug level in human hepatic S9 fraction treated with 25 uM VU0409106 by LC-MS/MS analysis in presence of 100 uM raloxifene aldehyde oxidase inhibitor. Format: ADME, tissue-based, Liver. The gist of the method: as §1
A short description of data set [8]: Drug level in Sprague-Dawley rat hepatic S9 fraction treated with 25 uM VU0409106 by LC-MS/MS analysis in presence of 100 uM hydralazine aldehyde oxidase inhibitor. Format: ADME, tissue-based, Liver. In short, it runs like this: as §1
The nature of data set [9]: Drug level in beagle dog hepatic S9 fraction treated with 25 uM VU0409106 by LC-MS/MS analysis. Format: ADME, tissue-based, Canis lupus familiaris, Liver. The gist of the method: as §1
Data set [10] can be described thus: Drug level in Sprague-Dawley rat hepatic S9 fraction treated with 25 uM VU0409106 by LC-MS/MS analysis in presence of 100 uM allopurinol xanthine oxidase inhibitor. Format: ADME, tissue-based, Liver. The gist of the method:
as §1

The test system of data set [11] is Hepatocyte. The data set can be described thus: Drug level in Sprague-Dawley rat cryopreserved hepatocytes treated with 25 uM VU0409106 by LC-UV-MS analysis. Format: ADME, cell-based.
For data set [12], the system named is Hepatocyte. Briefly: Drug level in Sprague-Dawley rat cryopreserved hepatocytes treated with 25 uM VU0409106 by LC-MS/MS analysis in presence of 1-ABT pan-450 inactivator. Type of data set: ADME, cell-based.
For data set [13], the system named is Hepatocyte. The data set can be described thus: Drug level in human cryopreserved hepatocytes treated with 25 uM VU0409106 by LC-MS/MS analysis. Format: ADME, cell-based. In short, it runs like this:
(§3)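 Pooled cryopreserved hepatocytes (2 × 10^6 cells/ml) in Krebs-Henseleit buffer, 25 µM substrate, 37°C for 4 h. Rat donors were 14 males, cynomolgus 4 males, human 20 mixed gender. Cells precipitated with 2 volumes MeCN, centrifuged at 4°C; supernatant dried under nitrogen, reconstituted in 15% aqueous MeCN for LC-MS.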

The test system of data set [14] is Hepatocyte. The data set can be described thus: Drug level in human cryopreserved hepatocytes treated with 25 uM VU0409106 by LC-MS/MS analysis in presence of 1-ABT pan-450 inactivator. Format: ADME, cell-based. In short, it runs like this:
as §3

Data set [15] can be described thus: Drug level in cynomolgus monkey cryopreserved hepatocytes treated with 25 uM VU0409106 by LC-MS/MS analysis. Type of data set: ADME, cell-based, Macaca fascicularis, Hepatocyte. In short, it runs like this:
as §3

In the case of `Cc1csc(NC(=O)c2cc(F)cc(Oc3cnc[nH]c3=O)c2)n1`, the Drug metabolism entry in data set [1] was “metabolite_detected”; in [2], “metabolite_detected”; in [3] it was “metabolite_not_detected”; in [5], “metabolite_detected”; in data set [6], “metabolite_detected”; in [7], “metabolite_not_detected”. Also, the Drug metabolism result in data set [8] is given as “metabolite_not_detected”; in data set [9], “metabolite_not_detected”; in data set [10], “metabolite_detected”; in data set [11], “metabolite_detected”. The compound further gave a Retention_time in [4] of 12.55 min.
With `Cc1csc(NC(=O)c2cc(O)cc(Oc3c[nH]c(=O)[nH]c3=O)c2)n1`, the Drug metabolism result in [12] was “metabolite_not_detected”; in data set [13], “metabolite_detected”; in [2], “metabolite_detected”; in [5], “metabolite_detected”; in data set [14] it was “metabolite_not_detected”; in data set [15] it was “metabolite_detected”. In addition, the Drug metabolism result in data set [6] and in data set [11] was “metabolite_detected” each time. This compound registered a Retention_time in data set [4] of 13.4 min.
